According to ChEMBL document CHEMBL3797149, “1-Sulfonyl-6-Piperazinyl-7-Azaindoles as potent and pseudo-selective 5-HT6 receptor antagonists” (Bioorg Med Chem Lett, 2016):
pIC50, pKi: −log10 of the molar value. Converted amounts (≈) assume the structure as drawn.

Assays:
[1] = Tmax in CD1 mouse plasma at 10 mg/kg, sc by LC-MS/MS analysis; assay type: ADME, organism-based
[2] = Cmax in CD1 mouse liver at 3 mg/kg, po as single dose after 6 hrs by LC-MS/MS analysis; assay type: ADME, organism-based; parameters: dose 3 mg/kg, route oral
[3] = Intrinsic clearance in mouse liver microsomes at 1 uM by UPLC-MS analysis in presence of NADPH and UDPGA; assay type: ADME; conditions: read-out: CLH
[4] = Ratio of drug level in brain to plasma in CD1 mouse at 10 mg/kg, sc by LC-MS/MS analysis; assay type: ADME, organism-based; conditions: read-out: BPR
[5] = AUClast in CD1 mouse plasma at 10 mg/kg, sc after 0.083 to 6 hrs by LC-MS/MS analysis; assay type: ADME, organism-based; parameters: time 0.083-6 hr, dose 10 mg/kg, route subcutaneous
[6] = AUClast in CD1 mouse brain at 10 mg/kg, po as single dose after 6 hrs by LC-MS/MS analysis; assay type: ADME, organism-based; parameters: time < 6 hr, dose 10 mg/kg, route oral
[7] = Cmax in CD1 mouse liver at 3 mg/kg, sc after 6 hrs by LC-MS/MS analysis; assay type: ADME, organism-based; parameters: dose 3 mg/kg, route subcutaneous
[8] = AUClast in CD1 mouse liver at 10 mg/kg, sc after 6 hrs by LC-MS/MS analysis; assay type: ADME, organism-based; parameters: dose 10 mg/kg, time < 6 hr, route subcutaneous
[9] = Ratio of drug level in liver to plasma in CD1 mouse at 10 mg/kg, po as single dose by LC-MS/MS analysis; assay type: ADME, organism-based
[10] = Ratio of drug level in liver to plasma in CD1 mouse at 3 mg/kg, po as single dose by LC-MS/MS analysis; assay type: ADME, organism-based
[11] = Kinetic solubility in sorensen buffer at pH 7.4 incubated for 1 hr by UV-Visible spectrophotometry; assay type: physicochemical; conditions: read-out: Kinetic_solubility
[12] = Tmax in CD1 mouse plasma at 3 mg/kg, po as single dose by LC-MS/MS analysis; assay type: ADME, organism-based
[13] = Tmax in CD1 mouse brain at 3 mg/kg, sc by LC-MS/MS analysis; assay type: ADME, organism-based
[14] = Intrinsic clearance in human liver microsomes at 1 uM by UPLC-MS analysis in presence of NADPH and UDPGA; assay type: ADME; conditions: read-out: CLH
[15] = Cmax in CD1 mouse liver at 10 mg/kg, po as single dose after 6 hrs by LC-MS/MS analysis; assay type: ADME, organism-based; parameters: dose 10 mg/kg, route oral
[16] = tested on: Brain; assay: Cmax in CD1 mouse brain at 3 mg/kg, po as single dose after 6 hrs by LC-MS/MS analysis; assay type: ADME, organism-based; parameters: dose 3 mg/kg, route oral; conditions: in vivo, BLD = below limit of detection
[17] = AUClast in CD1 mouse brain at 3 mg/kg, sc after 6 hrs by LC-MS/MS analysis; assay type: ADME, organism-based; parameters: time < 6 hr, dose 3 mg/kg, route subcutaneous
[18] = Cmax in CD1 mouse liver at 10 mg/kg, sc after 6 hrs by LC-MS/MS analysis; assay type: ADME, organism-based; parameters: dose 10 mg/kg, route subcutaneous
[19] = Cmax in CD1 mouse brain at 3 mg/kg, sc after 6 hrs by LC-MS/MS analysis; assay type: ADME, organism-based; parameters: dose 3 mg/kg, route subcutaneous
[20] = Tmax in CD1 mouse liver at 10 mg/kg, sc by LC-MS/MS analysis; assay type: ADME, organism-based
[21] = Cmax in CD1 mouse plasma at 10 mg/kg, po as single dose after 0.083 to 6 hrs by LC-MS/MS analysis; assay type: ADME, organism-based; parameters: dose 10 mg/kg, route oral
[22] = target: Voltage-gated inwardly rectifying potassium channel KCNH2 (Homo sapiens, UniProt Q12809); assay: Inhibition of human ERG1 expressed in CHO cells by whole cell patch clamp electrophysiology method
Chain of Voltage-gated inwardly rectifying potassium channel KCNH2 (Q12809 whole entry): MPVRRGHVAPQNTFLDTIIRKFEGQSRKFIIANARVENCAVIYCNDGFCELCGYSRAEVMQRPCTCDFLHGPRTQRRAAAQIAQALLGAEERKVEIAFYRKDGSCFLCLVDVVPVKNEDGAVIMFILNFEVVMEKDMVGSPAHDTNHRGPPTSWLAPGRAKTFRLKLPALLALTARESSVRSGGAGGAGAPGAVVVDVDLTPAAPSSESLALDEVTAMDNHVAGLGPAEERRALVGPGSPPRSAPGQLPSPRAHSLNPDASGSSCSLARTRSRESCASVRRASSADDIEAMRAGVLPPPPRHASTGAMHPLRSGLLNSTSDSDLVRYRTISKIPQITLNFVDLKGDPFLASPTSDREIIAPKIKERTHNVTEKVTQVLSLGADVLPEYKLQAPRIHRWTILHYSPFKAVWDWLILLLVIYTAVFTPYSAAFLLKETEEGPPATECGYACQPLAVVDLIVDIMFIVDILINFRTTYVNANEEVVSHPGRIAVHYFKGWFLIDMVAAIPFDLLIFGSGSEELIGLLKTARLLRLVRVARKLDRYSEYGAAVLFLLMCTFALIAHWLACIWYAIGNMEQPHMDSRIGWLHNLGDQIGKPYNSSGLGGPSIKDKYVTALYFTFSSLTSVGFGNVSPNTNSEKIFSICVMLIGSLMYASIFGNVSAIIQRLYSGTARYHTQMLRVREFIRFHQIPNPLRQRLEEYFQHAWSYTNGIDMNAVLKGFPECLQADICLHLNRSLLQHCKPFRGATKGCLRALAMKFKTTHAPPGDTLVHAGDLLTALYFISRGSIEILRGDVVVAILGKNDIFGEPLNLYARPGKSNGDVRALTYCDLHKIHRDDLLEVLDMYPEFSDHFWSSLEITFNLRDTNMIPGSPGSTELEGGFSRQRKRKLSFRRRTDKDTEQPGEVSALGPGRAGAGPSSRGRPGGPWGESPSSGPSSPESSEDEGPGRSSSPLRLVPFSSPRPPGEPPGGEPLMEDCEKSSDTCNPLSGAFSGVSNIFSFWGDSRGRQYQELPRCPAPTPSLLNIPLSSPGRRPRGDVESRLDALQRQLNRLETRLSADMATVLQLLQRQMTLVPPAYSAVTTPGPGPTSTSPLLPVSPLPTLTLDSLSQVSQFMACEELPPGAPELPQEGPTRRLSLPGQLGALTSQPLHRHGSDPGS

[23] = tested on: Brain; assay: Tmax in CD1 mouse brain at 3 mg/kg, po as single dose by LC-MS/MS analysis; assay type: ADME, organism-based; conditions: in vivo, BLD = below limit of detection
[24] = AUClast in CD1 mouse plasma at 10 mg/kg, po as single dose after 0.083 to 6 hrs by LC-MS/MS analysis; assay type: ADME, organism-based; parameters: time upper 6 hr, time lower 0.083 hr, dose 10 mg/kg, route oral
[25] = Tmax in CD1 mouse brain at 10 mg/kg, po as single dose by LC-MS/MS analysis; assay type: ADME, organism-based
[26] = AUClast in CD1 mouse liver at 3 mg/kg, po as single dose after 6 hrs by LC-MS/MS analysis; assay type: ADME, organism-based; parameters: dose 3 mg/kg, time < 6 hr, route oral
[27] = AUClast in CD1 mouse liver at 3 mg/kg, sc after 6 hrs by LC-MS/MS analysis; assay type: ADME, organism-based; parameters: time < 6 hr, dose 3 mg/kg, route subcutaneous
[28] = Tmax in CD1 mouse liver at 3 mg/kg, sc by LC-MS/MS analysis; assay type: ADME, organism-based
[29] = Cmax in CD1 mouse brain at 10 mg/kg, po as single dose after 6 hrs by LC-MS/MS analysis; assay type: ADME, organism-based; parameters: dose 10 mg/kg, route oral
[30] = target: Cytochrome P450 2D6 (Homo sapiens, UniProt P10635); assay: Inhibition of human recombinant CYP2D6 using AMMC as substrate incubated for 45 mins by fluorescence analysis in presence of NADPH; assay type: ADME
Chain of Cytochrome P450 2D6 (P10635 whole entry): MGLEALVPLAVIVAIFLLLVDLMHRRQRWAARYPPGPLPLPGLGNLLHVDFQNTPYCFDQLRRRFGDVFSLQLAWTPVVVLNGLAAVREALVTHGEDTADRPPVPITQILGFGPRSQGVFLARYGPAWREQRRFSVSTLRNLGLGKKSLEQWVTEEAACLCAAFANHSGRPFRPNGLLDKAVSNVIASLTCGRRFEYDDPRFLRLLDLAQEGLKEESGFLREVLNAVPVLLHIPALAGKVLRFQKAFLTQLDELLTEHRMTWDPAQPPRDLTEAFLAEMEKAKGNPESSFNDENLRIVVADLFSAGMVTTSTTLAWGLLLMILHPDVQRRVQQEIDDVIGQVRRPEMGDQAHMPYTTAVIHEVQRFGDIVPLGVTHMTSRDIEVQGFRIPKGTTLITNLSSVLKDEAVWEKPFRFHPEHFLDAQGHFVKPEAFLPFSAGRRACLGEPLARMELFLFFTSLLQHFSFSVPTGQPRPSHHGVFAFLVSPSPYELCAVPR

[31] = AUClast in CD1 mouse plasma at 3 mg/kg, sc after 0.083 to 6 hrs by LC-MS/MS analysis; assay type: ADME, organism-based; parameters: time lower 0.083 hr, dose 3 mg/kg, time upper 6 hr, route subcutaneous
[32] = Tmax in CD1 mouse brain at 10 mg/kg, sc by LC-MS/MS analysis; assay type: ADME, organism-based
[33] = Tmax in CD1 mouse plasma at 10 mg/kg, po as single dose by LC-MS/MS analysis; assay type: ADME, organism-based
[34] = target: 5-hydroxytryptamine receptor 6 (Homo sapiens, UniProt P50406); assay: Displacement of [3H]LSD from human 5HT6 receptor in HEK293 cell membrane incubated for 1 hr by scintillation counting method; assay type: cell membranes
Chain of 5-hydroxytryptamine receptor 6 (P50406 whole entry): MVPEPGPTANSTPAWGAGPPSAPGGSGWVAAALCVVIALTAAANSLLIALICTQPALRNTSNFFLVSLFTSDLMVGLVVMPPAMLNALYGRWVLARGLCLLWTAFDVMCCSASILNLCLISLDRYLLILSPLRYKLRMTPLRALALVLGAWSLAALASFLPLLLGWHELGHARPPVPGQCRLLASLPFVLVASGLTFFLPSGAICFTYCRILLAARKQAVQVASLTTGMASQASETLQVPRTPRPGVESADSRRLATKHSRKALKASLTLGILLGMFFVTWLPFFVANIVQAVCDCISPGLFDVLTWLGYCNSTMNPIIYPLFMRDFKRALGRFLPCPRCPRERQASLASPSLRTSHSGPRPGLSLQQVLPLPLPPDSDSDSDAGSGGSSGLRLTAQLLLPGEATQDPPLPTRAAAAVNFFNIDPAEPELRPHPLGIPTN
Method in brief: (§1)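 Competition binding: [3H]-LSD displacement for 5-HT6 and [3H]-NMSP displacement for D2. Eight compound concentrations, 5 × 10^-6 to 5 × 10^-13 M, each tested in triplicate. Affinity is reported as Ki.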

[35] = Intrinsic clearance in rat liver microsomes at 1 uM by UPLC-MS analysis in presence of NADPH and UDPGA; assay type: ADME; conditions: read-out: CLH
[36] = Ratio of drug level in liver to plasma in CD1 mouse at 3 mg/kg, sc by LC-MS/MS analysis; assay type: ADME, organism-based
[37] = Cmax in CD1 mouse plasma at 3 mg/kg, sc after 0.083 to 6 hrs by LC-MS/MS analysis; assay type: ADME, organism-based; parameters: dose 3 mg/kg, route subcutaneous
[38] = Ratio of drug level in brain to plasma in CD1 mouse at 3 mg/kg, sc by LC-MS/MS analysis; assay type: ADME, organism-based; conditions: read-out: BPR
[39] = AUClast in CD1 mouse brain at 10 mg/kg, sc after 6 hrs by LC-MS/MS analysis; assay type: ADME, organism-based; parameters: dose 10 mg/kg, time < 6 hr, route subcutaneous
[40] = target: D(2) dopamine receptor (Homo sapiens, UniProt P14416); assay: Displacement of [3H]NMSP from human dopamine D2S receptor expressed in CHO cell membrane incubated for 1 hr by scintillation counting method; assay type: cell membranes; method in brief: as §1
Chain of D(2) dopamine receptor (P14416 whole entry): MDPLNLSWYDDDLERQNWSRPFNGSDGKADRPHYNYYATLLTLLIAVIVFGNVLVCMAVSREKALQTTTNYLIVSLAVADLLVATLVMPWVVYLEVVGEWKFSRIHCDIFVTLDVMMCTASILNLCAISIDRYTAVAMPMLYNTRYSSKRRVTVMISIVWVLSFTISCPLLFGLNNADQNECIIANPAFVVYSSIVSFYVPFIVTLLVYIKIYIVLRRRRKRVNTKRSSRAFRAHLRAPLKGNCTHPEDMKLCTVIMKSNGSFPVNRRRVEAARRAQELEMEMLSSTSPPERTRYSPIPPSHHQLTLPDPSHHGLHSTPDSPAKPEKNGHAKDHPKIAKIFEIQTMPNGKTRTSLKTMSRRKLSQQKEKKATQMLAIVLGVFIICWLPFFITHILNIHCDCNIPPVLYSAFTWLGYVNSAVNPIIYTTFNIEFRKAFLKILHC

[41] = Cmax in CD1 mouse plasma at 10 mg/kg, sc after 0.083 to 6 hrs by LC-MS/MS analysis; assay type: ADME, organism-based; parameters: dose 10 mg/kg, route subcutaneous
[42] = Tmax in CD1 mouse liver at 3 mg/kg, po as single dose by LC-MS/MS analysis; assay type: ADME, organism-based
[43] = Cmax in CD1 mouse brain at 10 mg/kg, sc after 6 hrs by LC-MS/MS analysis; assay type: ADME, organism-based; parameters: dose 10 mg/kg, route subcutaneous
[44] = Passive permeability of compound after 4 hrs by sink-PAMPA assay; assay type: ADME; conditions: read-out: permeability
[45] = Ratio of drug level in brain to plasma in CD1 mouse at 3 mg/kg, po as single dose by LC-MS/MS analysis; assay type: ADME, organism-based; conditions: BLD = below limit of detection
[46] = Ratio of drug level in brain to plasma in CD1 mouse at 10 mg/kg, po as single dose by LC-MS/MS analysis; assay type: ADME, organism-based; conditions: read-out: BPR
[47] = AUClast in CD1 mouse liver at 10 mg/kg, po as single dose after 6 hrs by LC-MS/MS analysis; assay type: ADME, organism-based; parameters: dose 10 mg/kg, time < 6 hr, route oral
[48] = Tmax in CD1 mouse plasma at 3 mg/kg, sc by LC-MS/MS analysis; assay type: ADME, organism-based
[49] = Ratio of drug level in liver to plasma in CD1 mouse at 10 mg/kg, sc by LC-MS/MS analysis; assay type: ADME, organism-based
[50] = Cmax in CD1 mouse plasma at 3 mg/kg, po as single dose after 0.083 to 6 hrs by LC-MS/MS analysis; assay type: ADME, organism-based; parameters: dose 3 mg/kg, route oral
[51] = target: Cytochrome P450 3A4 (Homo sapiens, UniProt P08684); assay: Inhibition of human recombinant CYP3A4 using 7-benzyloxy-trifluoromethylcoumarin as substrate incubated for 30 mins by fluorescence analysis in presence of NADPH; assay type: ADME
Chain of Cytochrome P450 3A4 (P08684 whole entry): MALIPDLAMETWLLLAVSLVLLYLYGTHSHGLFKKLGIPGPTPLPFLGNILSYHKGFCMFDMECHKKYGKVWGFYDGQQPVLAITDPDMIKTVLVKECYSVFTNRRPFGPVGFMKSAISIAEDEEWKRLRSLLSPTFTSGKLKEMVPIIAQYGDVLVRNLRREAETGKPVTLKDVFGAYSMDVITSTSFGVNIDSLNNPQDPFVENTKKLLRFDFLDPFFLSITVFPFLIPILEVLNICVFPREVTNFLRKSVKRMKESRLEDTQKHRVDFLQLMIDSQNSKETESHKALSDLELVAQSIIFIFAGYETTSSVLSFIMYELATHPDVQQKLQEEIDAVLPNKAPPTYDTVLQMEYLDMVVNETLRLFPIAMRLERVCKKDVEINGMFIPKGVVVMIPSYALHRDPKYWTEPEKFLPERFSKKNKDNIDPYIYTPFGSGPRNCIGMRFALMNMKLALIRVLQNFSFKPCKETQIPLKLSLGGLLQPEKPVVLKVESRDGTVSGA

[52] = Tmax in CD1 mouse liver at 10 mg/kg, po as single dose by LC-MS/MS analysis; assay type: ADME, organism-based
[53] = AUClast in CD1 mouse plasma at 3 mg/kg, po as single dose after 0.083 to 6 hrs by LC-MS/MS analysis; assay type: ADME, organism-based; parameters: dose 3 mg/kg, time upper 6 hr, time lower 0.083 hr, route oral

## CC(C)CS(=O)(=O)n1ccc2c(-c3ccc(C(F)(F)F)cc3)cc(N3CCN(C)CC3)nc21
[1]
  Tmax: 1 h
[2]
  Cmax: 0.11 µg/mL
[3]
  microsomal CLint at 1 µM: 63 µL/min/mg
[4]
  Kp: 0.8
[5]
  AUC(0-t): 0.208 µg·h/mL
[6]
  AUC(0-t) at 6 h: 0.134 µg·h/mL
[7]
  Cmax: 0.043 µg/mL
[8]
  AUC(0-t) at 6 h: 0.687 µg·h/mL
[9]
  Kp: 30.7
[10]
  Kp: 19.5
[11]
  solubility kinetic at 1 h: 8 µg/mL (≈ 16.6 µM)
[12]
  Tmax: 1 h
[13]
  Tmax: 6 h
[14]
  microsomal CLint at 1 µM: 20 µL/min/mg
[15]
  Cmax: 0.74 µg/mL
[16]
  Cmax: BLD
[17]
  AUC(0-t) at 6 h: 0.079 µg·h/mL
[18]
  Cmax: 0.142 µg/mL
[19]
  Cmax: 0.016 µg/mL
[20]
  Tmax: 1 h
[21]
  Cmax: 0.017 µg/mL
[22]
  pIC50: 5.68
[23]
  Tmax: BLD
[24]
  AUC(0-t): 0.097 µg·h/mL
[25]
  Tmax: 6 h
[26]
  AUC(0-t) at 6 h: 0.26 µg·h/mL
[27]
  AUC(0-t) at 6 h: 0.241 µg·h/mL
[28]
  Tmax: 1 h
[29]
  Cmax: 0.026 µg/mL
[30]
  pIC50: 5.48
[31]
  AUC(0-t): 0.09 µg·h/mL
[32]
  Tmax: 6 h
[33]
  Tmax: 6 h
[34]
  pKi: 8.40
[35]
  microsomal CLint at 1 µM: 55 µL/min/mg
[36]
  Kp: 2.7
[37]
  Cmax: 0.018 µg/mL
[38]
  Kp: 0.9
[39]
  AUC(0-t) at 6 h: 0.161 µg·h/mL
[40]
  pKi: 6.44
[41]
  Cmax: 0.044 µg/mL
[42]
  Tmax: 0.25 h
[43]
  Cmax: 0.036 µg/mL
[44]
  Papp at 4 h: 537 nm/s
[45]
  BPR: BLD
[46]
  Kp: 1.4
[47]
  AUC(0-t) at 6 h: 2.97 µg·h/mL
[48]
  Tmax: 1 h
[49]
  Kp: 3.3
[50]
  Cmax: 0.003 µg/mL
[51]
  pIC50: 5.96
[52]
  Tmax: 0.5 h
[53]
  AUC(0-t): 0.013 µg·h/mL
